Laboratory results taken from ChEMBL document CHEMBL4265926, “Synthesis and antibacterial activity evaluation of novel biaryloxazolidinone analogues containing a hydrazone moiety as promising antibacterial agents” (Eur J Med Chem, 2018).
In brackets after ≈: the same amount, converted by molar mass.

Experiments:
Staphylococcus aureus [1] = test: Antibacterial activity against Staphylococcus aureus ATCC 29213 by broth liquid microdilution method; format: functional
In short: (§1)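 Isolates were identified on an automated MicroScan WalkAway 96 system. Susceptibility was tested by broth microdilution following CLSI guidelines. MIC was taken as the lowest concentration giving complete inhibition of bacterial growth. S. aureus ATCC 29213 served as the control strain.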

Staphylococcus aureus [2] = test: Antibacterial activity against methicillin-resistant Staphylococcus aureus by broth liquid microdilution method; format: functional; in short: as §1
Staphylococcus aureus [3] = test: Antibacterial activity against methicillin-sensitive Staphylococcus aureus by broth liquid microdilution method; format: functional; in short: as §1
Enterococcus faecalis [4] = test: Antibacterial activity against linezolid-resistant Enterococcus faecalis by broth liquid microdilution method; format: functional; in short: as §1
Enterococcus faecium [5] = test: Antibacterial activity against vancomycin-resistant Enterococcus faecium by broth liquid microdilution method; format: functional; in short: as §1
Staphylococcus aureus [6] = test: Antibacterial activity against methicillin-resistant Staphylococcus aureus clinical isolates by broth liquid microdilution method; format: functional; in short: as §1
Staphylococcus aureus [7] = test: Antibacterial activity against methicillin-sensitive Staphylococcus aureus clinical isolates by broth liquid microdilution method; format: functional; in short: as §1
Enterococcus faecium [8] = test: Antibacterial activity against vancomycin-resistant Enterococcus faecium clinical isolates by broth liquid microdilution method; format: functional; in short: as §1
Enterococcus faecalis [9] = test: Antibacterial activity against linezolid-resistant Enterococcus faecalis clinical isolates by broth liquid microdilution method; format: functional; in short: as §1
[10] = target: T1, MAO-A (amine oxidase [flavin-containing] A) (Homo sapiens, UniProt P21397); test: Inhibition of recombinant human MAOA expressed in baculovirus infected Sf9 insect cells at 30 uM using luciferin derived substrate pretreated for 15 mins followed by substrate addition and measured after 60 mins by luminescence assay relative to control; details: probe luciferin derived substrate
T1 sequence (P21397 whole entry): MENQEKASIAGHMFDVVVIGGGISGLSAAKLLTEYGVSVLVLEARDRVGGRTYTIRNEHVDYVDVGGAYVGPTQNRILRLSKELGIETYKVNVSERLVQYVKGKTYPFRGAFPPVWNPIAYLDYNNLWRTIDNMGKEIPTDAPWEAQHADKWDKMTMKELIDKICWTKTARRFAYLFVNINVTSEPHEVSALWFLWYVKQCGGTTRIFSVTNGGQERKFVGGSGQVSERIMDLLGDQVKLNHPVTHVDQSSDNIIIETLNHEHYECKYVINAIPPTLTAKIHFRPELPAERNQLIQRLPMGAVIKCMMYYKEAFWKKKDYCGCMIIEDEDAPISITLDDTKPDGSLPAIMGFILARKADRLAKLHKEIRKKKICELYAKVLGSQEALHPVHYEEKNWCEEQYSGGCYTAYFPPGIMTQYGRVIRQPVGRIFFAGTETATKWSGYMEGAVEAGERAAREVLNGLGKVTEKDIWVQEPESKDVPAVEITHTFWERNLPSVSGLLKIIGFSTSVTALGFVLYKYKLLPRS
In short: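 Human recombinant MAO-A with MAO-Glo luminescent kit. Compounds in DMSO (final 1% DMSO) preincubated with enzyme 15 min at room temperature, then luciferin derivative substrate added and reacted 60 min at room temperature. Luciferase detection reagent added for 20 min before luminescence read. Buffer replacing enzyme served as 100% inhibition control and DMSO as no-inhibition control; percent inhibition calculated against both.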

HepG2 = test: Cytotoxicity against human HepG2 cells after 48 hrs by MTT assay; format: cell-based; details: HepG2, 48 h
In short: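 HepG2 cells grown in RPMI1640 with 10% FBS; about 4×10⁴ cells per well seeded in MEM, incubated 24 h at 37 ℃ in 5% CO₂, then exposed to compounds at indicated final concentrations for 48 h. MTT added (final 0.5 mg/mL) for 4 h at 37 ℃, formazan dissolved in DMSO, absorbance read at 492 nm. Triplicate runs; IC50 as mean ± SD.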

[11] = Half life in human liver microsomes at 1.5 uM in presence of NADPH by LC-MS analysis; format: ADME, microsome
In short: (§2)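 Human liver microsomes with 1.5 µM compound in a 0.75 mg/mL microsome mix were pre-warmed at 37 °C for 5 min. Reaction started with NADPH (6 mM stock). Samples were quenched with acetonitrile plus internal standard at 0, 5, 15, 30 and 45 min, then read by LC/MS, in duplicate. T1/2 = ln(2)/k from the log-linear slope; Clint derived from T1/2; % remaining read at 45 min.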

[12] = Intrinsic clearance in human liver microsomes at 1.5 uM pretreated for 5 mins followed by NADPH addition measured after 5 to 45 mins by LC-MS analysis; format: ADME, microsome; details: read-out: CLH; in short: as §2
[13] = Stability in human liver microsomes assessed as parent compound remaining at 1.5 uM pretreated for 5 mins followed by NADPH addition measured after 45 mins by LC-MS analysis; format: ADME, microsome; details: read-out: Stability; in short: as §2
Staphylococcus aureus [14] = test: Potency index, ratio of linezolid MIC to test compound MIC for Staphylococcus aureus ATCC 29213; format: functional
In short: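 MIC by broth microdilution per CLSI guidelines, taken as the lowest concentration giving complete growth inhibition; isolates identified on MicroScan WalkAway 96; S. aureus ATCC29213 used as control strain. Index expressed as linezolid MIC divided by test compound MIC.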

Staphylococcus aureus [15] = test: Potency index, ratio of linezolid MIC to test compound MIC for methicillin-sensitive Staphylococcus aureus; format: functional

SMILES | MIC (Staphylococcus aureus [1]) [µg/mL] | MIC (Staphylococcus aureus [2]) [µg/mL] | MIC (Staphylococcus aureus [3]) [µg/mL] | MIC (Enterococcus faecalis [4]) [µg/mL] | MIC (Enterococcus faecium [5]) [µg/mL] | MIC50 (Staphylococcus aureus [6]) [µg/mL] | MIC90 (Staphylococcus aureus [6]) [µg/mL] | MIC (Staphylococcus aureus [7]) [µg/mL] | MIC50 (Staphylococcus aureus [7]) [µg/mL] | MIC90 (Staphylococcus aureus [7]) [µg/mL] | MIC (Enterococcus faecium [8]) [µg/mL] | MIC50 (Enterococcus faecium [8]) [µg/mL] | MIC90 (Enterococcus faecium [8]) [µg/mL] | MIC (Enterococcus faecalis [9]) [µg/mL] | MIC50 (Enterococcus faecalis [9]) [µg/mL] | MIC90 (Enterococcus faecalis [9]) [µg/mL] | inhibition at 1 h, 30 µM [10] [%] | IC50 (HepG2) [µM] | remaining at 0.75 h, 1.5 µM [13] [%] | Ratio (Staphylococcus aureus [14]) | other results
CC(=O)NC[C@H]1CN(c2ccc(-c3ccc(/C=N/N4CCNCC4)cc3)c(F)c2)C(=O)O1 | 0.0675 (≈ 0.154 µM) | 0.0675 (≈ 0.154 µM) | 0.0675 (≈ 0.154 µM) | 0.25 (≈ 0.569 µM) | 0.25 (≈ 0.569 µM) | 0.125 (≈ 0.284 µM) | 0.25 (≈ 0.569 µM) | 0.0625 to 0.25 (≈ 0.142 to 0.569 µM) | 0.125 (≈ 0.284 µM) | 0.25 (≈ 0.569 µM) | 0.0625 to 0.5 (≈ 0.142 to 1.14 µM) | 0.25 (≈ 0.569 µM) | 0.5 (≈ 1.14 µM) | 0.0625 to 0.25 (≈ 0.142 to 0.569 µM) | 0.25 (≈ 0.569 µM) | 0.25 (≈ 0.569 µM) | 84 | – | – | – | –
CC(=O)NC[C@H]1CN(c2ccc(-c3ccc(/C=N/N4CCN(C(=O)c5ccc(F)cc5)CC4)cc3)c(F)c2)C(=O)O1 | 0.125 (≈ 0.223 µM) | 0.125 (≈ 0.223 µM) | 0.125 (≈ 0.223 µM) | 0.125 (≈ 0.223 µM) | 0.125 (≈ 0.223 µM) | 0.125 (≈ 0.223 µM) | 0.25 (≈ 0.445 µM) | 0.0625 to 0.25 (≈ 0.111 to 0.445 µM) | 0.25 (≈ 0.445 µM) | 0.25 (≈ 0.445 µM) | 0.0625 to 0.5 (≈ 0.111 to 0.89 µM) | 0.25 (≈ 0.445 µM) | 0.5 (≈ 0.89 µM) | 0.0625 to 0.25 (≈ 0.111 to 0.445 µM) | 0.25 (≈ 0.445 µM) | 0.25 (≈ 0.445 µM) | 89 | – | – | – | –
CC(=O)NC[C@H]1CN(c2ccc(-c3ccc(/C=N/N4CCN(C(=O)CO)CC4)cc3)c(F)c2)C(=O)O1 | 0.0675 (≈ 0.136 µM) | 0.0675 (≈ 0.136 µM) | 0.0675 (≈ 0.136 µM) | 0.0675 (≈ 0.136 µM) | 0.0675 (≈ 0.136 µM) | 0.0625 (≈ 0.126 µM) | 0.125 (≈ 0.251 µM) | 0.0625 to 0.125 (≈ 0.126 to 0.251 µM) | 0.0625 (≈ 0.126 µM) | 0.125 (≈ 0.251 µM) | 0.0625 to 0.5 (≈ 0.126 to 1 µM) | 0.125 (≈ 0.251 µM) | 0.25 (≈ 0.502 µM) | 0.0625 to 0.125 (≈ 0.126 to 0.251 µM) | 0.125 (≈ 0.251 µM) | 0.25 (≈ 0.502 µM) | 80 | 4.66 | 93.9 | – | half-life at 1.5 µM [11]: 11.1 h; CLint scaled at 1.5 µM [12]: 2.62 mL/min/kg
CC(=O)NC[C@H]1CN(c2ccc(-c3ccc(/C=N/N4CCSCC4)cc3)c(F)c2)C(=O)O1 | 0.0675 (≈ 0.148 µM) | 0.0675 (≈ 0.148 µM) | 0.0675 (≈ 0.148 µM) | 0.0675 (≈ 0.148 µM) | 0.0675 (≈ 0.148 µM) | 0.125 (≈ 0.274 µM) | 0.25 (≈ 0.548 µM) | 0.0625 to 0.25 (≈ 0.137 to 0.548 µM) | 0.125 (≈ 0.274 µM) | 0.25 (≈ 0.548 µM) | 0.0625 to 0.5 (≈ 0.137 to 1.1 µM) | 0.15 (≈ 0.329 µM) | 0.5 (≈ 1.1 µM) | 0.0625 to 0.25 (≈ 0.137 to 0.548 µM) | 0.125 (≈ 0.274 µM) | 0.5 (≈ 1.1 µM) | 81 | – | – | 15 - 30 | Ratio (Staphylococcus aureus [15]): 15 - 30
CC(=O)NC[C@H]1CN(c2ccc(-c3ccc(/C=N/N4CC[S+]([O-])CC4)cc3)c(F)c2)C(=O)O1 | 0.0675 (≈ 0.143 µM) | 0.0675 (≈ 0.143 µM) | 0.0675 (≈ 0.143 µM) | 0.0675 (≈ 0.143 µM) | 0.0675 (≈ 0.143 µM) | 0.125 (≈ 0.265 µM) | 0.25 (≈ 0.529 µM) | 0.0625 to 0.25 (≈ 0.132 to 0.529 µM) | 0.125 (≈ 0.265 µM) | 0.25 (≈ 0.529 µM) | 0.0625 to 0.5 (≈ 0.132 to 1.06 µM) | 0.125 (≈ 0.265 µM) | 0.5 (≈ 1.06 µM) | 0.0625 to 0.25 (≈ 0.132 to 0.529 µM) | 0.125 (≈ 0.265 µM) | 0.5 (≈ 1.06 µM) | 88 | – | – | 15 - 30 | Ratio (Staphylococcus aureus [15]): 15 - 30
CC(=O)NC[C@H]1CN(c2ccc(-c3ccc(/C=N/N4CCN(C)CC4)cc3)c(F)c2)C(=O)O1 | 0.0675 (≈ 0.149 µM) | 0.0675 (≈ 0.149 µM) | 0.0675 (≈ 0.149 µM) | 0.0675 (≈ 0.149 µM) | 0.0675 (≈ 0.149 µM) | 0.0625 (≈ 0.138 µM) | 0.125 (≈ 0.276 µM) | 0.0625 to 0.25 (≈ 0.138 to 0.551 µM) | 0.0625 (≈ 0.138 µM) | 0.125 (≈ 0.276 µM) | 0.0625 to 0.5 (≈ 0.138 to 1.1 µM) | 0.25 (≈ 0.551 µM) | 0.5 (≈ 1.1 µM) | 0.0625 to 0.25 (≈ 0.138 to 0.551 µM) | 0.125 (≈ 0.276 µM) | 0.125 (≈ 0.276 µM) | 71 | 0.82 | 64.7 | 15 - 30 | Ratio (Staphylococcus aureus [15]): 15 - 30; half-life at 1.5 µM [11]: 1.21 h; CLint scaled at 1.5 µM [12]: 23.9 mL/min/kg
CC(=O)NC[C@H]1CN(c2ccc(N3CCOCC3)c(F)c2)C(=O)O1 [LINEZOLID] | 1 (≈ 2.96 µM) | 1 (≈ 2.96 µM) | 1 (≈ 2.96 µM) | > 16 | 2 (≈ 5.93 µM) | 2 (≈ 5.93 µM) | 4 (≈ 11.9 µM) | 1 to 2 (≈ 2.96 to 5.93 µM) | 2 (≈ 5.93 µM) | 2 (≈ 5.93 µM) | 1 to 4 (≈ 2.96 to 11.9 µM) | 2 (≈ 5.93 µM) | 4 (≈ 11.9 µM) | > 16 | > 16 | > 16 | 74 | > 25 | 104 | – | MIC (Staphylococcus aureus [6]): 1 to 4 µg/mL (≈ 2.96 to 11.9 µM)
